Reference: ChEMBL document CHEMBL5058577, “EUbOPEN Chemogenomics Library 2 (Multiplex)” (2022)

Tested on: U2OS
Test: Multiplex assay against U2OS
Format: toxicity, cell-based
Details: human
In short: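 Per cents of healthy-nucleus cells form the tubulin, mitochondrial-mass and membrane-permeability phenotype values. Live cells were stained at seeding with Hoechst33342, BioTracker Green Microtubule Cytoskeleton Dye, MitoTracker Red and Annexin V Alexa Fluor 680. After compound addition they were imaged on a CQ1 microscope at 37°C and 5% CO2, and CellPathfinder machine-learning gating split them into Hoechst high-intensity objects or normal cells, normal cells into healthy, pyknosed or fragmented nuclei, and pyknosed cells into mitotic or apoptotic.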

[1] = 12 h, 1 µM, compound concentration 1 uM, replicate 1
[2] = 12 h, 1 µM, compound concentration 1 uM, replicate 2
[3] = 12 h, 10 µM, compound concentration 10 uM, replicate 1
[4] = 12 h, 10 µM, compound concentration 10 uM, replicate 2
[5] = 24 h, 1 µM, compound concentration 1 uM, replicate 1
[6] = 24 h, 1 µM, compound concentration 1 uM, replicate 2
[7] = 24 h, 10 µM, compound concentration 10 uM, replicate 1
[8] = 24 h, 10 µM, compound concentration 10 uM, replicate 2
[9] = 48 h, 1 µM, compound concentration 1 uM, replicate 1
[10] = 48 h, 1 µM, compound concentration 1 uM, replicate 2
[11] = 48 h, 10 µM, compound concentration 10 uM, replicate 1
[12] = 48 h, 10 µM, compound concentration 10 uM, replicate 2

`COc1ccc2[nH]c(I)c(CCNC(C)=O)c2c1` [IODOMELATONIN] was tested, and the “Population Apoptotic (%)” value [1] was 68%, the “Population Fragmented Nuclei (%)” value [1] was 19% and the “Population Healthy Nuclei (%)” value [1] was 74%. The “Population Hoechst High Intensity Objects (%)” value [1] was 2%, the “Population Membrane Permeable-Phenotype (%)” value [1] was 4% and the “Population Mitochondria Different-Phenotype (%)” value [1] was 3%. For the same compound, the “Population Mitotic Cells (%)” value [1] was 31%, the “Population Normal (%)” value [1] was 97% and the “Population Pyknosed Nuclei (%)” value [1] was 5%. The “Population Tubulin-Different-Phenotype (%)” value [1] was 1%, the “Total Cell Count” value [1] was 282 and the “Population Apoptotic (%)” value [2] was 37%. For the same compound, the “Population Fragmented Nuclei (%)” value [2] was 11%, the “Population Healthy Nuclei (%)” value [2] was 83% and the “Population Hoechst High Intensity Objects (%)” value [2] was 0%. For the same compound, the “Population Membrane Permeable-Phenotype (%)” value [2] was 5%, the “Population Mitochondria Different-Phenotype (%)” value [2] was 1% and the “Population Mitotic Cells (%)” value [2] was 62%. For the same compound, the “Population Normal (%)” value [2] was 99%, the “Population Tubulin-Different-Phenotype (%)” value [2] was 2% and the “Total Cell Count” value [2] was 156. For the same compound, the “Population Apoptotic (%)” value [3] was 77%, the “Population Fragmented Nuclei (%)” value [3] was 25% and the “Population Healthy Nuclei (%)” value [3] was 64%. The “Population Hoechst High Intensity Objects (%)” value [3] was 3%, the “Population Membrane Permeable-Phenotype (%)” value [3] was 2% and the “Population Mitochondria Different-Phenotype (%)” value [3] was 1%. For the same compound, the “Population Mitotic Cells (%)” value [3] was 22%, the “Population Normal (%)” value [3] was 96% and the “Population Pyknosed Nuclei (%)” value [3] was 9%. For the same compound, the “Population Tubulin-Different-Phenotype (%)” value [3] was 1%, the “Total Cell Count” value [3] was 231 and the “Population Apoptotic (%)” value [4] was 80%. For the same compound, the “Population Fragmented Nuclei (%)” value [4] was 41%, the “Population Healthy Nuclei (%)” value [4] was 54% and the “Population Hoechst High Intensity Objects (%)” value [4] was 0%. For the same compound, the “Population Membrane Permeable-Phenotype (%)” value [4] was 10%, the “Population Mitochondria Different-Phenotype (%)” value [4] was 6% and the “Population Mitotic Cells (%)” value [4] was 20%. The “Population Normal (%)” value [4] was 99%, the “Population Pyknosed Nuclei (%)” value [4] was 3% and the “Population Tubulin-Different-Phenotype (%)” value [4] was 2%. For the same compound, the “Total Cell Count” value [4] was 134, the “Population Apoptotic (%)” value [5] was 86% and the “Population Fragmented Nuclei (%)” value [5] was 16%. For the same compound, the “Population Healthy Nuclei (%)” value [5] was 75%, the “Population Hoechst High Intensity Objects (%)” value [5] was 1% and the “Population Membrane Permeable-Phenotype (%)” value [5] was 3%. The “Population Mitochondria Different-Phenotype (%)” value [5] was 1%, the “Population Mitotic Cells (%)” value [5] was 13% and the “Population Normal (%)” value [5] was 98%. The “Population Pyknosed Nuclei (%)” value [5] was 8%, the “Population Tubulin-Different-Phenotype (%)” value [5] was 2% and the “Total Cell Count” value [5] was 354. For the same compound, the “Population Apoptotic (%)” value [6] was 80%, the “Population Fragmented Nuclei (%)” value [6] was 15% and the “Population Healthy Nuclei (%)” value [6] was 78%. For the same compound, the “Population Membrane Permeable-Phenotype (%)” value [6] was 8%, the “Population Mitochondria Different-Phenotype (%)” value [6] was 0% and the “Population Mitotic Cells (%)” value [6] was 20%. The “Population Pyknosed Nuclei (%)” value [6] was 5%, the “Total Cell Count” value [6] was 179 and the “Population Apoptotic (%)” value [7] was 95%. For the same compound, the “Population Fragmented Nuclei (%)” value [7] was 25%, the “Population Healthy Nuclei (%)” value [7] was 66% and the “Population Hoechst High Intensity Objects (%)” value [7] was 1%. The “Population Membrane Permeable-Phenotype (%)” value [7] was 4%, the “Population Mitochondria Different-Phenotype (%)” value [7] was 1% and the “Population Mitotic Cells (%)” value [7] was 4%. The “Population Normal (%)” value [7] was 98%, the “Population Pyknosed Nuclei (%)” value [7] was 8% and the “Population Tubulin-Different-Phenotype (%)” value [7] was 1%. The “Total Cell Count” value [7] was 273, the “Population Apoptotic (%)” value [8] was 88% and the “Population Fragmented Nuclei (%)” value [8] was 34%. For the same compound, the “Population Healthy Nuclei (%)” value [8] was 59%, the “Population Membrane Permeable-Phenotype (%)” value [8] was 7% and the “Population Mitochondria Different-Phenotype (%)” value [8] was 5%. For the same compound, the “Population Mitotic Cells (%)” value [8] was 11%, the “Population Pyknosed Nuclei (%)” value [8] was 5% and the “Population Tubulin-Different-Phenotype (%)” value [8] was 2%. The “Total Cell Count” value [8] was 153, the “Population Apoptotic (%)” value [9] was 92% and the “Population Fragmented Nuclei (%)” value [9] was 12%. The “Population Healthy Nuclei (%)” value [9] was 79%, the “Population Hoechst High Intensity Objects (%)” value [9] was 1% and the “Population Membrane Permeable-Phenotype (%)” value [9] was 5%. For the same compound, the “Population Mitochondria Different-Phenotype (%)” value [9] was 2%, the “Population Mitotic Cells (%)” value [9] was 7% and the “Population Normal (%)” value [9] was 98%. The “Population Pyknosed Nuclei (%)” value [9] was 7%, the “Population Tubulin-Different-Phenotype (%)” value [9] was 3% and the “Total Cell Count” value [9] was 509. The “Population Apoptotic (%)” value [10] was 86%, the “Population Fragmented Nuclei (%)” value [10] was 13% and the “Population Healthy Nuclei (%)” value [10] was 81%. For the same compound, the “Population Membrane Permeable-Phenotype (%)” value [10] was 4%, the “Population Mitotic Cells (%)” value [10] was 13% and the “Population Pyknosed Nuclei (%)” value [10] was 5%. The “Total Cell Count” value [10] was 284, the “Population Apoptotic (%)” value [11] was 97% and the “Population Fragmented Nuclei (%)” value [11] was 21%. The “Population Healthy Nuclei (%)” value [11] was 68%, the “Population Hoechst High Intensity Objects (%)” value [11] was 2% and the “Population Membrane Permeable-Phenotype (%)” value [11] was 5%. For the same compound, the “Population Mitochondria Different-Phenotype (%)” value [11] was 0%, the “Population Mitotic Cells (%)” value [11] was 2% and the “Population Normal (%)” value [11] was 97%. For the same compound, the “Population Pyknosed Nuclei (%)” value [11] was 9%, the “Population Tubulin-Different-Phenotype (%)” value [11] was 2% and the “Total Cell Count” value [11] was 373. For the same compound, the “Population Apoptotic (%)” value [12] was 100%, the “Population Fragmented Nuclei (%)” value [12] was 29% and the “Population Healthy Nuclei (%)” value [12] was 65%. The “Population Hoechst High Intensity Objects (%)” value [12] was 0%, the “Population Membrane Permeable-Phenotype (%)” value [12] was 7% and the “Population Mitochondria Different-Phenotype (%)” value [12] was 5%. For the same compound, the “Population Mitotic Cells (%)” value [12] was 0%, the “Population Normal (%)” value [12] was 99% and the “Population Pyknosed Nuclei (%)” value [12] was 5%. The “Population Tubulin-Different-Phenotype (%)” value [12] was 4% and the “Total Cell Count” value [12] was 209.
